High-throughput results (PubChem BioAssay)
An excerpt weighted towards active compounds, which were near 2.3% of everything screened.
V1aR counter: counter-screen for oxytocin receptor agonists: human V1a receptor agonists; 0.25% of 320,000 active; activation, % at 3 µM; AID 2797; CHO-V1R cells, Fluo-8 calcium fluorescence, agonist mode; 0% DMSO, 100% 3 nM vasopressin;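 active means activation above the mean activation of all tested compounds plus 3 SD, per screening run, cut at about 20% in these data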;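 further: signal is peak over basal fluorescence ratio across a 100 second FLIPR read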
OXTR potentiator: potentiators of human oxytocin receptor. activation, % at 3 µM. CHO-OTR cells, Fluo-8 calcium fluorescence, potentiator mode; 0% = oxytocin EC15, 100% = EC100. AID 2445. 0.061% of 320,000 active;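 active means activation above that plate's cutoff, the mean activation of tested compounds plus 3 SD, cut at about 6.6% in these data, passing the limit was not always enough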;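 further: 100% uses oxytocin at 75 nM as the full agonist control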
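Assay system: CHO-OTR cells, human receptor / Also added: oxytocin at about EC15, sub-maximal agonist stimulus / Dosing: single dose, 3.0 µM nominal final compound concentration / Incubation: 6 min pre-incubation, 100 s read / Technique: Fluo-8 calcium dye fluorescence / Read-out: % activation vs EC15 and EC100 oxytocin / Benchmarks: EC15 oxytocin low, 75 nM oxytocin high / Replicates: singlicate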
TAAR1 antag: human TAAR1 antagonism. 1.5% of 360,000 active. CHO RD-HGA16 TAAR1, Fluo-8 calcium fluorescence, antagonist. inhibition, % at 3 µM. AID 624466. Q96RJ0;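 active means inhibition above a per-plate cutoff, the mean inhibition of test compounds on that plate plus 3 SD, cut at about 49% in these data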;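 further: 0% = DMSO plus EC80 beta-PEA response and 100% = DMSO alone without agonist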
Target sequence (Q96RJ0 whole entry, looked up): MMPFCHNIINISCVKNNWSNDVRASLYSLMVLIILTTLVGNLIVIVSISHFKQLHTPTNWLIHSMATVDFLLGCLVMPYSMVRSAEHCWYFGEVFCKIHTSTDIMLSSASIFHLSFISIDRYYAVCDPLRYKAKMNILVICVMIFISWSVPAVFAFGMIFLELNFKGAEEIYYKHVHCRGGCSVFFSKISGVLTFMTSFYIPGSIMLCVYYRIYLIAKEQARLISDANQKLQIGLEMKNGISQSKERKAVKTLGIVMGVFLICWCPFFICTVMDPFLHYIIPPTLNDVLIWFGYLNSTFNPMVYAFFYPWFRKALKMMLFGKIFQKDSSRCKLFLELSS
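Test system: hTAAR1-expressing CHO RD-HGA16 cells, Gα16-coupled; Probe or stimulus: EC80 β-phenethylamine stimulus; Compound dosing: single nominal final test compound concentration of 3 µM; Timing: 140 s kinetic read after compound, 140 s after agonist; Signal: Fluo-8 calcium-sensitive fluorescence; Measure: % inhibition of agonist calcium response; Controls: DMSO and EC80 PEA controls.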
OXTR ag: human OXTR agonism; 0.32% of 320,000 active; activation, % at 3 µM; CHO-OTR cells, Fluo-8 calcium fluorescence; normalized: DMSO 0%, oxytocin 100%;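 active means activation above the mean of all tested compounds plus 3 SD, cutoff set per screening run, cut at about 20% in these data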;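 further: peak over basal fluorescence ratio from a 100 s FLIPR kinetic read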
TAAR1 ag: agonists of human TAAR1 | 0.99% of 360,000 active | CHO RD-HGA16 TAAR1, Fluo-8 calcium fluorescence; vehicle wells 0%, saturating PEA agonist 100% | Q96RJ0 | activation, % at 3 µM;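 active means activation above the mean activation of all test compounds in the run plus 3 SD, cut at about 38% in these data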
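System: CHO-derived RD-HGA16 cells with stable Gα16 and human TAAR1 / Times: 17-24 h plating, Fluo-8 75 min 37 °C, 30 min RT / Technique: calcium-sensitive Fluo-8 signal, excitation 470-495, emission 515-575 nm / Measure: % activation relative to PEA EC100 response / Benchmarks: DMSO and PEA EC100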
nonsel antag count: nonselective antagonist in TAAR1 antagonist counter-screen; 77% of 2,400 active; AID 651780; shares compounds with TAAR1 antag; counterscreen cell line, calcium fluorescence, antagonist mode; inhibition, % at 3 µM; in the data active means inhibition above about 22%;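 further: CHO-Ga16 host cells stimulated with ATP at an EC80 level; 0% = agonist EC80 plus vehicle and 100% = vehicle without agonist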
TAAR1 antag conf: confirmation of human TAAR1 antagonists. shares compounds with TAAR1 antag. TAAR1-expressing cells, fluorescence antagonist read-out. inhibition, % at 3 µM. 40% of 2,400 active. AID 651785; in the data active means inhibition above about 49%;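 further: CHO-Ga16 host cells challenged with agonist PEA near its EC80; 0% = agonist at EC80 plus vehicle and 100% = vehicle with no agonist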
Ga16 ag counter: nonselective Ga16 agonism, counter-screen | 18% of 2,400 active | AID 651953 | Ga16-expressing cells, calcium fluorescence, agonist counterscreen | shares compounds with TAAR1 antag | activation, % at 3 µM; in the data active means activation above about 12%;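 further: 0% = vehicle wells and 100% = saturating stimulus response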
TAAR1 ag counter: counter-screen for human TAAR1 antagonists: TAAR1 agonists | hTAAR1 cell line, fluorescence activation, agonist mode | activation, % at 3 µM | AID 651955 | 2% of 2,400 active | shares compounds with TAAR1 antag; in the data active means activation above about 37%;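 further: CHO cells stably expressing TAAR1 with calcium dye readout; 0% = DMSO vehicle and 100% = full agonist response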
Active calls of the source: *; . = not tested or not shown.

SMILES | V1aR counter | OXTR potentiator | TAAR1 antag | OXTR ag | TAAR1 ag | nonsel antag count | TAAR1 antag conf | Ga16 ag counter | TAAR1 ag counter
Cc1ccccc1Nc1nc(N)nc(COC(=O)CCNS(=O)(=O)c2ccccc2)n1 | 1 | 1 | -12 | -2 | 3 | . | . | . | .
CCc1nc2ccc(C(=O)NCc3ccc4c(c3)OCO4)cn2c1N(CC)CCOC | . | . | -6 | . | 0 | . | . | . | .
N#Cc1nc(Nc2cccc(Cl)c2)c2ncn(C3CCCC3)c2n1 | 1 | -1 | 75* | 2 | 19 | 22* | 32 | 2 | 2
CC(Oc1ccc(Cl)cc1Cl)c1nc(-c2ccc(NC(=O)c3ccncc3)cc2)no1 (stereo unspecified) | 6 | -9 | 17 | 7 | 24 | . | . | . | .
COc1ccc(-c2ccc(CN3C(CC(C)C)C(=O)N(Cc4cn(CCC5OCCCO5)nn4)CCS3(=O)=O)cc2)cc1OC (stereo unspecified) | . | . | 57* | . | 7 | 24* | 33 | 7 | 6
COc1ccc(N2CC(C(=O)N[C@H](C(=O)NC3CCCCC3)C(C)C)CC2=O)cc1 (stereo partly specified) | 0 | -5 | -34 | 0 | 2 | . | . | . | .
CC1(C)C(=O)Nc2ccccc2N1C(=O)COC(=O)/C=C/c1ccc(OC(F)F)cc1 | 0 | -10 | 57* | -1 | 21 | 31* | 46 | 12* | 10
Cc1ccccc1NC(=O)C1CCCN(S(=O)(=O)c2cccc3cccnc23)C1 (stereo unspecified) | 3 | -3 | 54* | -1 | 13 | 20 | 39 | 7 | 7
C[C@H](NC(=O)c1[nH]cnc1C(=O)Nc1ccc(CNC(=O)OC(C)(C)C)cc1)C(=O)OCc1ccccc1 | 1 | -13 | 67* | -1 | 14 | 34* | 52* | 5 | 9
O=C(c1cnn2c(C(F)(F)F)cc(-c3cccs3)nc12)N1CCN(Cc2ccccc2)CC1 | -2 | -14 | 59* | -2 | 4 | 20 | 38 | 4 | 4
Cc1ccc(C(=O)CCC(=O)OCC(=O)N2c3ccccc3NC(=O)C2(C)C)cc1 | . | . | 44 | . | 6 | . | . | . | .
O=C(NCCOc1ccccc1)c1ccccc1Cl | -1 | 2 | -2 | 0 | 0 | . | . | . | .
O=C(NCCCN1CCOCC1)c1ccccc1N1C(=O)[C@@H]2Cc3c([nH]c4ccccc34)C(c3cccc(Cl)c3)N2C1=O (stereo partly specified) | 4 | -10 | 71* | 14 | 18 | 47* | 70* | 23* | 27
COc1cc2cnc(-c3ccccc3)c(-c3cccc(C(F)(F)F)c3)c2cc1OC | -1 | -8 | 51* | -1 | 9 | 15 | 19 | 2 | 2
COc1ccc(NC(=O)c2ccc(C#N)cc2)cc1NS(=O)(=O)c1ccc(F)cc1 | 2 | -6 | 70* | 1 | 0 | 5 | 8 | 5 | 5
O=C(c1coc(=O)c(Br)c1)N1CCC(C(O)(c2ccccc2)c2ccccc2)CC1 | 1 | 3 | -12 | 0 | 3 | . | . | . | .
COc1cccc(N2CCN(C(=O)CCCCCNc3nc(=S)[nH]c4ccccc34)CC2)c1 | 0 | -11 | 59* | -3 | 11 | 19 | 37 | 8 | 11
COc1cc(/C=C2/CCC/C(=C\c3cc(O)c(OC)c(Cl)c3)C2=O)cc(Cl)c1O | 2 | -26 | 58* | 1 | 12 | 42* | 40 | 11 | 18
COc1ccc(C2C(C(C)=O)=C(O)C(=O)N2c2nccs2)c(OC)c1 (stereo unspecified) | 0 | -10 | 6 | 0 | 3 | . | . | . | .
CCOC(=O)c1c(C)[nH]c(C)c1C(=O)COC(=O)/C=C/c1ccc(OC(F)F)cc1 | 3 | -10 | 52* | 3 | 6 | 34* | 40 | 7 | 2
CCCCNC(=O)C1C(c2ccc(C(F)(F)F)cc2)=Nc2ccccc2N1C(=O)C1CCN(C(C)=O)CC1 (stereo unspecified) | . | . | -12 | . | 3 | . | . | . | .
C=CC[C@@H](CC(=O)N(CCO)Cc1ccccc1)C(=O)NC[C@@H](OC(=O)[C@@H](CC=C)CC(=O)OC(C)(C)C)c1ccccc1 | 0 | -7 | 59* | -2 | 17 | 29* | 39 | 8 | 10
